High-throughput results deposited in PubChem BioAssay by The Scripps Research Institute Molecular Screening Center.
Tn7 DDE FP = inhibitors of Tn7 peptide binding to fibrin DD(E), primary screen, biochemical, fluorescence polarization, human fibrin, Tn7 probe | AID 720508, 2013 | hit rate 0.13% among 370,000 | inhibition, % at 8.3 µM | Fibrinogen beta chain (Homo sapiens), P02675 | FP displacement of FITC-Tn7 peptide from fibrin DD(E); 0% = median of compound wells per plate;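 active = inhibition above the mean of compounds falling within the control limits plus 3 SD of them, cut at about 14% in these data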
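Measure: % inhibition scaled between sample-field median and high-control FP; Test system: human fibrin DD(E); Quantity: 2 µM final DD(E) protein; Doses: one dose, 8.3 µM nominal; Schedule: compound with protein 10 min, then 3 h after probe, room temperature; Detection: fluorescence polarization; Medium: Tris buffer with calcium and detergent, pH 7.8.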
UHRF1 binding = UHRF1 methylated DNA binding inhibitors, primary screen, counter-screen for MBD2 inhibitor project, biochemical, TR-FRET, human UHRF1, single concentration. hit rate 0.75% among 370,000. AID 687016, 2013. inhibition, % at 4.4 µM. UHRF1 binding to methylated oligo; in the data active = inhibition above about 21%;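 note: UHRF1 SRA domain binding a hemimethylated CpG hairpin DNA probe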
DDE Tn6 FP inh = inhibitors of Tn6 peptide binding to fibrin DD(E), primary screen, biochemical, fluorescence polarization, human fibrin, Tn6 probe | Fibrin DD(E) TRITC-Tn6 fluorescence polarization displacement | inhibition, % at 8.3 µM | AID 720509, 2013 | hit rate 0.21% among 370,000 | Fibrinogen beta chain (Homo sapiens), P02675;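 active = inhibition above a per-campaign cutoff: mean of compounds within control limits plus 3 SD, cut at about 15% in these data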
MBD2 inh = inhibitors of MBD2 binding to methylated DNA, primary screen, biochemical, TR-FRET, DNA-binding domain, human; Methyl-CpG-binding domain protein 2 (Homo sapiens), Q9UBB5; MBD2 binding to methylated oligonucleotide; inhibition, % at 4.4 µM; hit rate 0.31% among 370,000; in the data active = inhibition above about 13%
TDP2 inh = human TDP2 enzyme inhibitors, primary screen, biochemical, epi absorbance, recombinant enzyme; Tyrosyl-DNA phosphodiesterase 2 (Homo sapiens), O95551; T5PNP hydrolysis, p-nitrophenol absorbance 415 nm; inhibition, % at 12.8 µM; hit rate 0.34% among 370,000;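 active = inhibition above the mean of all tested compounds plus 3 SD, set per campaign, cut at about 25% in these data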
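Test system: human TDP2 enzyme; Input: 120 nM TDP2 per well; Buffer or medium: Mg2+-containing Tris-HCl buffer, pH 7.5; Reagent: 5 mM T5PNP; Dosing: 12.8 µM single point, 1% DMSO; Incubation: reaction 2 h, 37 °C; Detection: p-Nitrophenol epi absorbance; Read-out: % inhibition relative to enzyme-containing and enzyme-free wells; Replicates: single well per compound.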
LEDGF integ inh = blockers of LEDGF/p75-dependent integrase strand transfer – biochemical, TR-FRET, high throughput, primary screen; TR-FRET IN-LEDGF/p75 DNA integration, Eu/Cy5; inhibition, % at 3.7 µM; hit rate 0.64% among 370,000; AID 743269, 2014;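 active = inhibition above the screen-wide mean plus 3 SD, cut at about 13% in these data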;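 note: signal is the Cy5 over europium emission ratio at 671 and 618 nm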
TDP2 confirm = human TDP2 enzyme inhibitors, retest, confirmation, biochemical, epi absorbance, recombinant enzyme; shares compounds with TDP2 inh; absorbance read-out; inhibition, % at 12.8 µM; hit rate 22% among 1,100; in the data active = inhibition above about 25%
Of the large screens only hits and unclear results are named; the others gave an inactive call (follow-up assays come after a bar, where shown). Hits are enriched below; roughly 1.9% of the tested compounds scored in any of these assays.

O=C(NCc1ccc2c(c1)OCO2)C(=O)NCC1OCCN1S(=O)(=O)c1ccc(Cl)cc1 (centres undefined)	TDP2 inh 37.1 | TDP2 confirm inactive
CC(=O)N(C1=C(N)C(=O)c2ccccc2C1=O)c1ccccc1	TDP2 inh 29 | TDP2 confirm inactive
Cn1c(=O)[nH]c(=O)c2c1nc(N1CCNCC1)n2Cc1ccccc1	TDP2 inh 26 | TDP2 confirm inactive
O=C1C(=O)c2cccnc2-c2ncccc21	TDP2 inh 104 | TDP2 confirm 89
CC(C)(C)Nc1nc(C(N)=O)nc(N2CCOCC2)n1	none
Cc1cc(-c2ccc(C)c(S(=O)(=O)NCc3ccc(OC(C)C)cc3)c2)on1	TDP2 inh 32 | TDP2 confirm inactive
Nc1ccn([C@@H]2O[C@H](C(=O)N[C@H](Cc3ccccc3)C(=O)Nc3ccc4scnc4c3)[C@@H](O)[C@H]2O)c(=O)n1	none
COc1cc(O)c(NC(C)=O)c2nonc12	TDP2 inh 48 | TDP2 confirm inactive
CC(=O)Nc1ccc(S(=O)(=O)NCCNS(=O)(=O)c2ccc(NC(C)=O)cc2)cc1	none
CCN1CCN(CC(O)COC(c2ccccc2)c2ccccc2C)CC1 (centres undefined)	TDP2 inh 27.5 | TDP2 confirm inactive
CCn1cc(C(=O)Nc2ncccc2O)c(=O)c2cc(F)c(N3CCN(C(=O)c4ccco4)CC3)cc21	TDP2 inh 28 | TDP2 confirm inactive
NC(=O)C1CCN(C2=C(NS(=O)(=O)c3ccccc3)C(=O)c3ccccc3C2=O)CC1	none
O=C(CCC(=O)NC1CCCCC1)NCc1ccc(F)cc1	TDP2 inh 48.4 | TDP2 confirm inactive
CC1CCCC(NC(=O)COC(=O)c2ccc([N+](=O)[O-])s2)C1C (centres undefined)	TDP2 inh 32 | TDP2 confirm 37
COC(=O)[C@]1(C)N[C@H](CN(C)C(=O)Nc2ccc(OC)cc2)[C@@H]2C(=O)N(C)C(=O)[C@@H]21	TDP2 inh 48 | TDP2 confirm inactive
CS(=O)(=O)N(CC(=O)N1CCOCC1)c1cccc(F)c1	none
CC(C)n1nnnc1C1(C)CN(S(C)(=O)=O)CC(=O)N1Cc1cccc(C(F)(F)F)c1 (centres undefined)	none
CC(=O)C1C(c2ccc(OC(F)F)cc2)NC(=O)NC1(O)C(F)(F)F (centres undefined)	none
CC(C)NC(=O)C(=O)Nc1cc2c3c(c1)C(C)C(=O)N3CCC2 (centres undefined)	TDP2 inh 33.6 | TDP2 confirm inactive
COC(=O)[C@]12C[C@H](CC(=O)N3CCN(C(=O)C4CC4)CC3)C(=O)N(Cc3ccccc3)C1=C[C@H](C(C)(C)C)O[C@@H]2C	none
CCCCn1c(N)c(N(CCOC)C(=O)c2ccc(Cl)c(S(=O)(=O)N3CCCCC3)c2)c(=O)[nH]c1=O	none
Cc1ccc(C(=O)N/C(=C\c2ccc(-c3ccccc3[N+](=O)[O-])o2)C(=O)NCCN(C)C)cc1	TDP2 inh 24.6 | TDP2 confirm inactive
O=C(Nc1cc([N+](=O)[O-])ccc1N1CCOCC1)c1cccs1	none
CC1=NNC(=O)C1CCC(=O)N/N=C/c1ccc(Cl)cc1 (centres undefined)	none
O=C(COC(=O)c1ccc(O)cc1)Nc1cc(S(=O)(=O)N2CCCCCC2)ccc1Cl	none
Cn1ccc2c(N3c4ccccc4CCc4ccccc43)cc3c(c21)C1CCC3C1 (centres undefined)	none
Cc1nn(-c2ccccc2)c2c1C(c1ccncc1)C(C#N)=C(N)O2 (centres undefined)	none
CC(c1ccc(O)cc1)c1cn(C)c2ccccc12 (centres undefined)	none
Cc1ccc(C2C(C#N)=C(N)Oc3n[nH]c(-c4cccs4)c32)cc1 (centres undefined)	TDP2 inh 32 | TDP2 confirm inactive
O=C(O)c1ccc(NS(=O)(=O)c2cc(Cl)ccc2Cl)cc1O	TDP2 inh 29 | TDP2 confirm inactive
Cc1ccc(S(=O)(=O)c2c[nH]c3cc4c(cc3c2=O)OCO4)cc1	TDP2 inh 26.1 | TDP2 confirm inactive
O=C(NS(=O)(=O)c1cccc(F)c1)[C@H]1O[C@@H](n2ccc(=O)[nH]c2=O)[C@H](O)[C@@H]1O	none
O=C(Nc1ccc2nsnc2c1)N1CCCCCC1	none
Cc1cc2c(nc1C)CCCN2S(=O)(=O)c1cccs1	none
O=C(c1ccco1)[C@@H]1[C@@H]2C(=O)N(c3ccc(F)cc3)C(=O)[C@@H]2C2c3ccccc3C=CN21 (some centres undefined)	TDP2 inh 29 | TDP2 confirm inactive
c1cc2ccn(CC3CC3)c2cc1-c1ccc2ccn(CC3CC3)c2c1	none
O=C1/C(=C/c2cccnc2)CCC/C1=C\c1cccnc1	none
O=C(N[C@H](C(=O)N1CCC[C@H]1C(=O)NC1CCCC1)C1CCCCC1)C1CCCC1	none
CCCCOC(=O)/C=C\C(=O)NC(N)=O	TDP2 inh 25.6 | TDP2 confirm inactive
NC(=O)C1CCN(C2=C(NS(=O)(=O)c3ccc(Br)cc3)C(=O)c3ccccc3C2=O)CC1	TDP2 inh 38 | TDP2 confirm inactive
Brc1ccc(-c2ccc3c(n2)CCCN3Cc2ccccn2)cc1	none
CC(C(=O)NC1CCCCCC1)c1ccc([N+](=O)[O-])cc1 (centres undefined)	TDP2 inh 24.6 | TDP2 confirm inactive
O=C(c1cccc(S(=O)(=O)N2CCN(c3ccccc3)CC2)c1)N1CCN(c2ccccc2O)CC1	TDP2 inh 28.7 | TDP2 confirm inactive
CC(=O)Nc1ccc(NCN2C(=O)C3C4CCC(C4)C3C2=O)cc1 (centres undefined)	UHRF1 binding 29, TDP2 inh 32 | TDP2 confirm inactive
Cc1oc(CC(C)C)cc1C(=O)NCCCC(=O)O	none
O=C1CCCC2=C1C1(O)C(=O)c3ccccc3C1(O)O2 (centres undefined)	TDP2 inh 52.6 | TDP2 confirm 58.7
CCOC(=O)c1c(NC(=O)c2ccco2)n(C2CCCCC2)c2nc3ccccc3nc12	TDP2 inh 60 | TDP2 confirm 60
Cc1cc(C(=O)O[C@H]2CCC[C@]3(C(=O)N(Cc4ccccc4)c4ccccc43)[C@H]2NC(=O)CCc2ccccc2)no1	none
